Assay results published in ChEMBL document CHEMBL4007470, “Discovery of a 2'-fluoro-2'-C-methyl C-nucleotide HCV polymerase inhibitor and a phosphoramidate prodrug with favorable properties” (Bioorg Med Chem Lett, 2017).
Values after ≈ are worked out from the molar mass of the structure shown.

Tests used:
[1] = Hepatic extraction in hamster liver S9 fractions at 2 uM by LC-MS/MS analysis; assay type: ADME; details: cricetinae, liver S9 fractions; read-out: ERH
Outline: (§1)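 Compound at 2 μM incubated with S9 fractions at 37 °C for 90 min with NADPH and UDPGA. Quenched with aqueous acetonitrile/methanol containing internal standard and analysed by LC-MS/MS. Half-life from an exponential fit assuming first-order kinetics. Hepatic extraction predicted from half-life using the well-stirred model.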

[2] = Hepatic extraction in human liver S9 fractions at 2 uM by LC-MS/MS analysis; assay type: ADME; details: liver S9 fractions, read-out: ERH; outline: as §1
[3] = test system: Hepatitis C virus; experiment: Antiviral activity against HCV genotype 1a infected in human HuH7 cells by luciferase reporter gene assay; assay type: functional, cell-based, Hepacivirus hominis, subtype 1a; details: Hepatitis C virus, subtype 1a, Huh-7
[4] = test system: Hepatitis C virus; experiment: Antiviral activity against HCV genotype 1b infected in human HuH7 cells by luciferase reporter gene assay; assay type: functional, cell-based, Hepacivirus hominis; details: Hepatitis C virus, genotype 1b, Huh-7
Outline: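 Luciferase-reporter genotype 1b subgenomic replicon in Huh-7 cells; EC50 is concentration giving 50% inhibition. Values are averages of at least three repeats.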

[5] = Half life in human plasma at 2 uM by LC-MS/MS analysis; assay type: ADME, cell-free
Outline: (§2)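 Compound at 2 μM incubated in plasma at 37 °C for up to 4 h. Aliquots quenched with 9 volumes of acetonitrile containing internal standard, then centrifuged. Supernatant analysed by LC-MS/MS.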

[6] = Half life in hamster intestinal S9 fractions at 2 uM by LC-MS/MS analysis; assay type: ADME, Intestine; details: cricetinae, intestinal S9 fractions
[7] = test system: Hepatitis C virus; experiment: Antiviral activity against HCV genotype 4a infected in human HuH7 cells by luciferase reporter gene assay; assay type: functional, cell-based, Hepacivirus hominis; details: Hepatitis C virus, genotype 4a, Huh-7
[8] = Half life in human intestinal S9 fractions at 2 uM by LC-MS/MS analysis; assay type: ADME, Intestine; outline: as §1
[9] = Half life in hamster plasma at 2 uM by LC-MS/MS analysis; assay type: ADME, cell-free; details: cricetinae; outline: as §2
[10] = test system: RNA-directed RNA polymerase (Hepacivirus hominis), O39930 [UNDEFINED MUTATION]; experiment: Inhibition of HCV genotype 1b wild-type NS5B RNA dependent RNA polymerase S282T mutant relative to control; details: Hepatitis C virus subtype 1b
[11] = Inhibition of HCV genotype 1b wild-type NS5B RNA dependent RNA polymerase; design: species or system Hepatitis C virus subtype 1b
[12] = Solubility of the compound in pH 7.4 solution; assay type: physicochemical
Outline: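 Solubility measured at pH 7.4 using amorphous material.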

[13] = Prodrug activation in Syrian golden hamster liver assessed as triphosphate metabolite formation at 5 mg equivalents/kg, po after 1 hr by LC-MS/MS analysis; assay type: ADME, organism-based, Mesocricetus auratus; details: in vivo
Outline: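 Golden Syrian hamsters (groups of 12) dosed orally at 5 mg-eq/kg in EtOH/PEG400/water buffered with 50 mM pH 4 citrate. Livers harvested under isoflurane at 1 h and extracted in cold KOH/EDTA/70% MeOH with Cl-ATP. Triphosphate measured by LC/MS/MS, with endogenous ATP checked for sample stability.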

[14] = Permeability of the compound from apical to basolateral side in human Caco2 cells at 10 uM; assay type: ADME, cell-based, Caco-2; details: Caco-2, read-out: permeability
Outline: (§3)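 Caco-2 permeability at 10 μM compound, measured in apical-to-basolateral and basolateral-to-apical directions.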

[15] = test system: Plasma; experiment: Stability in rat plasma at 2 uM up to 4 hrs by LC-MS/MS analysis; assay type: ADME, cell-free; outline: as §2
[16] = Permeability of the compound from basolateral to apical side in human Caco2 cells at 10 uM; assay type: ADME, cell-based, Caco-2; details: Caco-2, read-out: permeability; outline: as §3

Compound | EC50 [3] [µM] | EC50 [4] [µM] | EC50 [7] [µM] | further results
CC[C@H](NP(=O)(OC[C@H]1O[C@@H](c2cnc3c(N)ncnn23)[C@](C)(F)[C@@H]1O)Oc1ccccc1)C(=O)OC(C)C (stereo partly drawn) | 2.6 | 5.6 | 2 | –
CC(C)OC(=O)C1(NP(=O)(OC[C@H]2O[C@@H](c3cnc4c(N)ncnn34)[C@](C)(F)[C@@H]2O)Oc2ccccc2)CCCCC1 (stereo partly drawn) | 68.3 | 83.7 | – | –
CC[C@H](C)OC(=O)C(C)(C)NP(=O)(OC[C@H]1O[C@@H](c2cnc3c(N)ncnn23)[C@](C)(F)[C@@H]1O)Oc1ccccc1 (stereo partly drawn) | 36 | > 88 | 3.6 | –
CC[C@@H](C)OC(=O)[C@@H](C)NP(=O)(OC[C@H]1O[C@@H](c2cnc3c(N)ncnn23)[C@](C)(F)[C@@H]1O)Oc1ccccc1 (stereo partly drawn) | > 88 | > 88 | > 88 | –
CCOC(=O)[C@@H](C)NP(=O)(OC[C@H]1O[C@@H](c2cnc3c(N)ncnn23)[C@](C)(F)[C@@H]1O)Oc1ccccc1 (stereo partly drawn) | 14.7 | 26.4 | 5.7 | hepatic extraction ratio at 2 µM [1]: 0.84; hepatic extraction ratio at 2 µM [2]: 0.28; half-life at 2 µM [5]: 11.4 h; half-life at 2 µM [6]: 3.2 h; half-life at 2 µM [8]: > 13.2 h; half-life at 2 µM [9]: 5.27 h
CCOC(=O)[C@H](CCCCNC(C)=O)NP(=O)(OC[C@H]1O[C@@H](c2cnc3c(N)ncnn23)[C@](C)(F)[C@@H]1O)Oc1ccccc1 (stereo partly drawn) | 60.5 | > 88 | 86.2 | –
CC[C@@H](C)OC(=O)C(C)(C)NP(=O)(OC[C@H]1O[C@@H](c2cnc3c(N)ncnn23)[C@](C)(F)[C@@H]1O)Oc1ccccc1 (stereo partly drawn) | 28.7 | > 88 | 1.1 | –
CCOC(=O)[C@@H](NP(=O)(OC[C@H]1O[C@@H](c2cnc3c(N)ncnn23)[C@](C)(F)[C@@H]1O)Oc1ccccc1)C(C)C (stereo partly drawn) | 35.2 | 37.6 | 11.2 | –
CC(C)OC(=O)[C@@H](C)NP(=O)(OC[C@H]1O[C@@H](c2cnc3c(N)ncnn23)[C@](C)(F)[C@@H]1O)Oc1ccccc1 (stereo partly drawn) | > 88 | > 88 | 58.1 | hepatic extraction ratio at 2 µM [1]: 0.85; hepatic extraction ratio at 2 µM [2]: 0.17; half-life at 2 µM [5]: 6.33 h; half-life at 2 µM [6]: 6.92 h; half-life at 2 µM [8]: > 13.2 h; half-life at 2 µM [9]: 11.2 h
C[C@@]1(O)[C@H](O)[C@@H](COP(=O)(O)OP(=O)(O)OP(=O)(O)O)O[C@H]1c1ccc2c(N)ncnn12 | – | > 89 | – | fold change (FC) [10]: > 30; IC50 [11]: 0.29 µM
C[C@@]1(F)[C@H](O)[C@@H](COP(=O)(O)OP(=O)(O)OP(=O)(O)O)O[C@@]1(C#N)c1ccc2c(N)ncnn12 [GS-441326] | – | > 89 | – | fold change (FC) [10]: 6; IC50 [11]: 0.42 µM
C[C@@]1(F)[C@H](O)[C@@H](COP(=O)(O)OP(=O)(O)OP(=O)(O)O)O[C@H]1c1ccc2c(N)ncnn12 | – | > 89 | – | fold change (FC) [10]: 2.8; IC50 [11]: 0.046 µM
CCOC(=O)C1(NP(=O)(OC[C@H]2O[C@@H](c3cnc4c(N)ncnn34)[C@](C)(F)[C@@H]2O)Oc2ccccc2)CCCC1 (stereo partly drawn) | 1 | 2 | 0.38 | –
CCOC(=O)C[C@H](NP(=O)(OC[C@H]1O[C@@H](c2cnc3c(N)ncnn23)[C@](C)(F)[C@@H]1O)Oc1ccccc1)C(=O)OCC (stereo partly drawn) | 3.3 | 8.6 | 2.3 | –
CC(C)(C)COC(=O)C1(NP(=O)(OC[C@H]2O[C@@H](c3cnc4c(N)ncnn34)[C@](C)(F)[C@@H]2O)Oc2ccccc2)CCC1 (stereo partly drawn) | 72.4 | > 88 | 77.8 | –
CCOC(=O)C1(NP(=O)(OC[C@H]2O[C@@H](c3cnc4c(N)ncnn34)[C@](C)(F)[C@@H]2O)Oc2ccccc2)CCC1 (stereo partly drawn) | 0.33 | 0.66 | 0.14 | hepatic extraction ratio at 2 µM [1]: 0.91; hepatic extraction ratio at 2 µM [2]: 0.88; half-life at 2 µM [5]: 11.1 h; half-life at 2 µM [6]: 1.17 h; half-life at 2 µM [8]: 2.92 h; half-life at 2 µM [9]: 7 h
CC(C)OC(=O)[C@@H](NP(=O)(OC[C@H]1O[C@@H](c2cnc3c(N)ncnn23)[C@](C)(F)[C@@H]1O)Oc1ccccc1)C(C)C (stereo partly drawn) | > 88 | > 88 | > 88 | –
COCCOC(=O)C1(NP(=O)(OC[C@H]2O[C@@H](c3cnc4c(N)ncnn34)[C@](C)(F)[C@@H]2O)Oc2ccccc2)CCC1 (stereo partly drawn) | 3.4 | 6.1 | 1.5 | –
CCOC(=O)[C@H](Cc1ccccc1)NP(=O)(OC[C@H]1O[C@@H](c2cnc3c(N)ncnn23)[C@](C)(F)[C@@H]1O)Oc1ccccc1 (stereo partly drawn) | 1.7 | 2.2 | – | –

The next lines start with results.

EC50 [3] [µM] | EC50 [4] [µM] | EC50 [7] [µM] | Compound | further results
0.59 | 0.8 | 0.15 | CCOC(=O)C(C)(C)NP(=O)(OC[C@H]1O[C@@H](c2cnc3c(N)ncnn23)[C@](C)(F)[C@@H]1O)Oc1ccccc1 (stereo partly drawn) | hepatic extraction ratio at 2 µM [1]: 0.83; hepatic extraction ratio at 2 µM [2]: 0.62; half-life at 2 µM [5]: 7.68 h; half-life at 2 µM [6]: 1.67 h; half-life at 2 µM [8]: 2.15 h; half-life at 2 µM [9]: 8.3 h
4.3 | 6.2 | 0.82 | COCCOC(=O)C(C)(C)NP(=O)(OC[C@H]1O[C@@H](c2cnc3c(N)ncnn23)[C@](C)(F)[C@@H]1O)Oc1ccccc1 (stereo partly drawn) | –
0.53 | 0.56 | 0.37 | CC[C@@H](C)OC(=O)[C@H](C)NP(=O)(OC[C@H]1O[C@@H](c2cnc3c(N)ncnn23)[C@](C)(F)[C@@H]1O)Oc1ccccc1 (stereo partly drawn) | –
18.8 | 16.1 | 2.1 | CC[C@H](C)OC(=O)C1(NP(=O)(OC[C@H]2O[C@@H](c3cnc4c(N)ncnn34)[C@](C)(F)[C@@H]2O)Oc2ccccc2)CCC1 (stereo partly drawn) | –
> 88 | > 88 | > 88 | CCOC(=O)[C@@H](NP(=O)(OC[C@H]1O[C@@H](c2cnc3c(N)ncnn23)[C@](C)(F)[C@@H]1O)Oc1ccccc1)C(C)(C)C (stereo partly drawn) | –
11.3 | 51.6 | 3.9 | CC(C)OC(=O)C1(NP(=O)(OC[C@H]2O[C@@H](c3cnc4c(N)ncnn34)[C@](C)(F)[C@@H]2O)Oc2ccccc2)CCCC1 (stereo partly drawn) | –
6.4 | > 88 | 0.35 | CC[C@@H](C)OC(=O)C1(NP(=O)(OC[C@H]2O[C@@H](c3cnc4c(N)ncnn34)[C@](C)(F)[C@@H]2O)Oc2ccccc2)CCC1 (stereo partly drawn) | –
1.2 | 3.4 | 0.83 | CCOC(=O)CC[C@H](NP(=O)(OC[C@H]1O[C@@H](c2cnc3c(N)ncnn23)[C@](C)(F)[C@@H]1O)Oc1ccccc1)C(=O)OCC (stereo partly drawn) | –
0.39 | 0.65 | 0.27 | CCC[C@H](NP(=O)(OC[C@H]1O[C@@H](c2cnc3c(N)ncnn23)[C@](C)(F)[C@@H]1O)Oc1ccccc1)C(=O)OCC (stereo partly drawn) | –
> 88 | > 88 | 62.5 | CCOC(=O)[C@H](CCCCN)NP(=O)(OC[C@H]1O[C@@H](c2cnc3c(N)ncnn23)[C@](C)(F)[C@@H]1O)Oc1ccccc1 (stereo partly drawn) | –
0.74 | 0.69 | 0.59 | CC(C)C[C@H](NP(=O)(OC[C@H]1O[C@@H](c2ccc3c(N)ncnn23)[C@](C)(F)[C@@H]1O)Oc1ccccc1)C(=O)OC(C)C (stereo partly drawn) | –
7.9 | 7.3 | 2.1 | CC[C@H](C)OC(=O)[C@@H](C)NP(=O)(OC[C@H]1O[C@@H](c2cnc3c(N)ncnn23)[C@](C)(F)[C@@H]1O)Oc1ccccc1 (stereo partly drawn) | –
6.2 | 20.3 | 4.3 | CC(C)(C)COC(=O)C(C)(C)NP(=O)(OC[C@H]1O[C@@H](c2cnc3c(N)ncnn23)[C@](C)(F)[C@@H]1O)Oc1ccccc1 (stereo partly drawn) | –
14.4 | 29.1 | 7 | CC(C)OC(=O)C1(NP(=O)(OC[C@H]2O[C@@H](c3cnc4c(N)ncnn34)[C@](C)(F)[C@@H]2O)Oc2ccccc2)CCOCC1 (stereo partly drawn) | –
0.51 | 0.67 | 0.11 | CC(C)OC(=O)[C@H](C)N[P@](=O)(OC[C@H]1O[C@@H](c2cnc3c(N)ncnn23)[C@](C)(F)[C@@H]1O)Oc1ccccc1 | solubility [12]: 642 µg/mL (≈ 1160 µM); hepatic extraction ratio at 2 µM [1]: 0.97; liver triphosphate concentration [13]: 0.34 µM; hepatic extraction ratio at 2 µM [2]: 0.65; Papp A→B at 10 µM [14]: 0.94 ×10⁻⁶ cm/s; half-life at 2 µM [5]: > 13.2 h; half-life at 2 µM [6]: 0.183 h; Stability [15]: Unstable; Papp B→A at 10 µM [16]: 16.6 ×10⁻⁶ cm/s; half-life at 2 µM [8]: 9.83 h; half-life at 2 µM [9]: > 13.2 h
0.81 | 0.67 | 0.46 | CC[C@H](C)OC(=O)[C@H](C)NP(=O)(OC[C@H]1O[C@@H](c2cnc3c(N)ncnn23)[C@](C)(F)[C@@H]1O)Oc1ccccc1 (stereo partly drawn) | –
